From PubChem
Compounds with a hit are over-represented: about 1.3% of the library has one in this group of screens.
DAGLB inhibitor – blocks human DAGLB lipase activity | HEK293T DAGLB membrane lysate, EnzChek fluorogenic substrate | 0.059% of 340,000 active | inhibition, % at 5.17 µM | AID 504411 | Q8NCG7; in the data active = inhibition above about 34%;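 also: 0% = enzyme with vehicle and 100% = wells lacking enzyme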
Target sequence (Q8NCG7 whole entry, looked up): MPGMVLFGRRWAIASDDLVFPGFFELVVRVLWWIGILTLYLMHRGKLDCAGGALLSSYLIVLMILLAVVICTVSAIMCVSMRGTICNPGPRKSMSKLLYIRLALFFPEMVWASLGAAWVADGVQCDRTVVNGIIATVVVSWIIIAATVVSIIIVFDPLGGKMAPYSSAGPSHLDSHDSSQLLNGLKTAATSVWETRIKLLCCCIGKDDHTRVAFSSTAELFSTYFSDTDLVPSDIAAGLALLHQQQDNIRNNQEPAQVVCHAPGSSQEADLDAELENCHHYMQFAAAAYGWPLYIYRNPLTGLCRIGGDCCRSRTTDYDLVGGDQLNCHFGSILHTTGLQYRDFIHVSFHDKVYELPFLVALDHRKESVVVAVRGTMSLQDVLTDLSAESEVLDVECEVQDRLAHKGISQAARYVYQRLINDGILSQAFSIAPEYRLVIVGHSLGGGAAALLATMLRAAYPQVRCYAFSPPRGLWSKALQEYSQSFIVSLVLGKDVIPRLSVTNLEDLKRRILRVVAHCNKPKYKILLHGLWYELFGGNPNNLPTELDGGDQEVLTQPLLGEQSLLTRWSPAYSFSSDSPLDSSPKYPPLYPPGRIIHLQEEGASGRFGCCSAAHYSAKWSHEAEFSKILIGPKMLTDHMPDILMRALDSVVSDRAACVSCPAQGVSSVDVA
TMEM16A act – mouse TMEM16A channel activation, primary screen | Q8BHY3 | 0.3% of 340,000 active | B-score at 10 µM | HEK293 TMEM16A/YFP-H148Q/I152L, iodide quench fluorescence; hits give low values;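 active = fluorescence-ratio B-score plate-corrected deviation score at least 3 library SD below zero, with starting fluorescence score within 5 deviations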;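 also: channel opened by trigger with iodide after compound preincubation; score built on the fluorescence ratio of max minus min over baseline; more negative score means more quench and so TMEM16A activation or potentiation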
MT1-MMP act inh – MT1-MMP (human) activation inhibition. HT1080 RFP-PRO-GFP cells, GFP/RFP ratio fluorescence, overnight; percent of plate control window, DMSO zero. GFP/RFP ratio change, % at 20 µM. 0.061% of 360,000 active. AID 651647;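 active = GFP/RFP ratio change of at least 30% with cell ATP level not reduced by more than half and red fluorescence within 50% of control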
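Read-out: GFP/RFP fluorescence ratio; Test system: RFP-PRO-GFP reporter HT1080 cells; Compound dosing: single-point 20 µM compound, 1% DMSO; Times: overnight compound exposure at 37 °C.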
ANO1 block – inhibitors of mouse TMEM16A calcium-activated chloride channel; Q8BHY3; HEK293 TMEM16A/YFP iodide influx fluorescence, ionomycin; normalized B-score (activity score, 25-100; higher = stronger inhibition) at 10 µM; 1.2% of 310,000 active; AID 588511;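 active = ratio plate-corrected score three or more library SD toward inhibition, starting fluorescence score within five deviations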;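 also: score derived from kinetic fluorescence span divided by baseline fluorescence per well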
* hit, by the source's call; i = inactive; nt = not tested or not shown.

SMILES	DAGLB inhibitor	TMEM16A act	MT1-MMP act inh	ANO1 block
C#CCOCCOCCOCCNc1nc(N2CCN(C(=O)CCCCCCCCCCNC(=O)[C@H](CCCCN)n3cc(CCO)nn3)CC2)nc(N2CCN(C(=O)CCCCCCCCCCNC(=O)[C@H](CCCN=C(N)N)n3cc(C[C@@H](C)CC)nn3)CC2)n1	1	-22*	9	100*
CC1(C(=O)N2CCC(CO)(Cc3cccc(C(F)(F)F)c3)CC2)CC1	-1	i	7	i
O=C(Nc1ccc(F)cc1)C(c1ccnc2ccccc12)N1CCN(c2cccc(C(F)(F)F)n2)CC1 (stereo not given)	nt	nt	5	nt
Cc1ccc(NC(=O)c2ncn(CCCN3CCN(Cc4cccc5ccccc45)CC3)n2)cc1C	-2	nt	5	nt
CCOC(=O)c1ccc(NC(=S)N2CCSC2c2ccc(Cl)cc2)cc1 (stereo not given)	-9	-7.7*	4	100*
COC(=O)[C@@]12C[C@@H](CC(=O)N3CCCC3)C(=O)N(Cc3ccccc3)C1=CCC(C)(C)C2	nt	nt	-8	nt
CCCCn1nnnc1C(c1cccc2ccccc12)N1CCN(C/C=C/c2ccccc2)CC1 (stereo not given)	nt	nt	-4	nt
O=C(NCC1(c2ccccc2)CCCC1)C1(c2ccccc2)CCCC1	-16	i	-24	100*
CCN(CC)c1ccc(/C=N/OCC(=O)Nc2cccc(C)c2)cc1	-23	i	-14	25*
CC(C)(C)c1ccc(C(=O)Nc2sc3c(c2C(=O)O)CCC3)cc1	11	i	-6	100*
COc1ccc(N2C(=O)CSC2c2ccc(F)c(F)c2)cc1 (stereo not given)	-2	-8.5*	-3	i
Cc1onc(-c2ccccc2)c1C(=O)NNC(=S)NC(=O)c1ccc(Cl)cc1Cl	5	i	4	100*
CN(C)S(=O)(=O)c1cccc(COC(=O)c2ccc3c(c2)OCO3)c1	-3	i	10	i
CS(=O)(=O)Nc1ccccc1C(=O)Nc1cc(Cl)cc(Cl)c1	4	i	-7	i
CC(C)C1O/C(=N/C(=O)Nc2ccc(Cl)c(Cl)c2)NC1=O (stereo not given)	-3	i	-4	100*
Cc1cc(O)c2c(c1)C(=O)c1cc(O)cc(O)c1C2=O	20	i	10	100*
CC(C)NC(=O)C1(C#N)C=C1c1ccccc1 (stereo not given)	nt	nt	-3	nt
O=C(Nc1cccc(C(F)(F)F)c1)N1CCC(c2nc(-c3ccc(F)cc3)no2)CC1	-5	i	-4	25*
COC(=O)C1=C(C)NC2=C(C(=O)c3ccccc32)C1c1cccc(OC)c1 (stereo not given)	24	i	2	i
O=C(COC(=O)c1ccccn1)Nc1ccc(S(=O)(=O)N2CCOCC2)cc1	5	i	0	25*
Cc1c(CC(=O)O)c(=O)oc2c(C)c(OCc3nn[nH]n3)ccc12	1	-4.9*	5	i
Cc1ccc2oc(-c3cccc(NC(=O)Cn4cnc5c(=O)n(C)c(=O)n(C)c54)c3)nc2c1	nt	nt	nt	100*
O=[N+]([O-])c1cc2ccccc2c(O)c1O	14	nt	3	nt
CC1ON=C(c2ccccn2)N(Cc2ccc3c(c2)OCO3)C1=O (stereo not given)	nt	nt	2	nt
COC(=O)CSc1nnc2n1C(C)(C)Cc1ccccc1-2	-2	i	3	i
SMILES	DAGLB inhibitor	TMEM16A act	MT1-MMP act inh	ANO1 block
O=C(NC(C(=O)N/N=C/c1cccnc1)c1n[nH]c(=O)c2ccccc12)c1ccccc1 (stereo not given)	11	-6.4*	5	i
O=C(O)CSCC(=O)N(Cc1ccccc1)c1nc(-c2ccccc2)c(-c2ccccc2)s1	9	i	-2	100*
CCN(CC(=O)NCc1ccc(F)cc1)C(=O)c1cccc(S(=O)(=O)N(C)c2ccc(OC)cc2)c1	-1	i	3	nt
O=C(C[C@@H]1C=C[C@H](NC(=O)Cc2ccccn2)[C@@H](CO)O1)NCCc1ccccc1	nt	nt	4	nt
CC(C)(C)c1ccc(C(=O)NCc2ccc(Cl)cc2)cc1	-12	i	-4	i
CCc1nnc(NC(=O)CN2CCC(O)(c3ccccc3OC)CC2)s1	-2	i	-2	i
CCN(CC)S(=O)(=O)c1cc(NC(=O)c2ccc(-n3cncn3)c([N+](=O)[O-])c2)ccc1C	3	i	2	100*
CCNC(=S)N1CCC(Cc2ccccc2)CC1	-3	-4.8*	1	i
CC(C)(C)C1COc2ccccc2N1C(=O)c1ccccc1Cl (stereo not given)	-12	-15*	-2	i
O=C(Nc1ccc2c(c1)CCC2)c1cc2ccccc2o1	-14	-5.7*	5	i
CN(c1cccc(F)c1)c1cc2c(c3c1ccn3C)C1CCC2O1 (stereo not given)	nt	nt	0	nt
COC(=O)c1ccc(CN(c2ccc(C(=O)O)c(O)c2)S(=O)(=O)c2ccc(Cl)c([N+](=O)[O-])c2)cc1	3	i	-1	100*
CCCCn1c(N)c(N(Cc2ccccc2)C(=O)COc2ccccc2F)c(=O)[nH]c1=O	6	i	-3	nt
COC(=O)c1ccc(CN2CCc3ccc(NC(=O)c4ccncc4)cc3C2)cc1	1	i	4	100*
COc1ccccc1C1CC(c2cccc(NS(C)(=O)=O)c2)=NN1S(=O)(=O)c1ccccc1 (stereo not given)	-1	-5*	-11	i
Cc1ccc(N=Cc2cc3c(cc2O)OC(N)=C(C#N)C3c2ccccc2)cc1 (stereo not given)	7	i	-40	i
CCOc1ccc(S(=O)(=O)NCc2ccncc2)cc1	1	i	-5	25*
O=C(COC(=O)c1ccccc1C(=O)c1ccccc1)Nc1ccc(SC(F)F)cc1	-6	i	5	100*
COc1ccccc1NC(=O)CS(=O)(=O)c1cn(CC(=O)N2CCCC2)c2ccccc12	2	i	5	i
Cc1nnc(SCc2nc3scc(-c4ccccc4)c3c(=O)[nH]2)s1	6	i	0	i
FC(F)(F)c1cnc(NNC(=S)Nc2ccc(Cl)cc2)c(Cl)c1	-10	i	-14	25*
Cn1c(Sc2ccccc2Cl)c(C=O)c2ccccc21	-6	i	-2	100*
CC(C)N1C(=O)c2ccccc2NC(=O)C1C(=O)NC1CC1 (stereo not given)	nt	nt	1	nt
CCCNC(=O)C1(C)CCN(Cc2ccc(C)c3ccccc23)C1 (stereo not given)	nt	nt	-1	nt
CCN(CC)c1c(C)nc2ccc(C(=O)N3CCN(C(=O)c4ccco4)CC3)cn12	nt	nt	2	nt
C/C(=N\NC(=O)c1ccc(Br)cc1)C1C(=O)c2ccccc2C1=O	20	i	-1	100*
